The test system of test [1] is THP-1. The test can be described thus: Antiinflammatory activity in human THP1 cells assessed as reduction in LPS and IFN-gamma-induced MCP1 level at 500 uM after 24 hrs. Format: functional, cell-based. The method, boiled down:
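THP-1 cells in DMEM-F12 with 5% FBS, 24-well plates, pretreated 15 min with compound or DMSO vehicle, then stimulated with LPS 0.5 µg/mL plus IFN-γ 150 U/mL for 24 h. Death read as supernatant LDH (iodonitrotetrazolium formazan, 490 nm, fraction of Triton X-100 lysate); survival by MTT; MCP-1 by ELISA. Concentration effects by randomized block ANOVA; 8–11 independent experiments.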

Test [2] deals with THP-1. Briefly: Antiinflammatory activity in human THP1 cells assessed as reduction in LPS and IFN-gamma-induced MCP level after 24 hrs. Format: functional, cell-based. The method in brief: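 THP-1 cells (5 × 10^5 cells/mL, DMEM-F12 with 5% FBS) pretreated 15 min with compound or DMSO vehicle, then stimulated with 0.5 µg/mL LPS plus 150 U/mL IFN-γ. After 24 h, MCP-1 in cell-free medium measured by ELISA. IC50 estimated from concentration–response; randomized block ANOVA.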

Test [3] has as its system THP-1. Briefly: Neuroprotective activity against LPS and IFN-gamma-stimulated neurotoxin production in human THP1 cell assessed as inhibition of THP1 cell secretion-induced toxicity to human SH-SY5Y cells after 72 hrs by MTT assay. The format is functional, cell-based. The settings on record: for IC50: THP-1, 72 h. The method in brief:
(§1)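 THP-1 cells pretreated 15 min with compound, then stimulated with LPS (0.5 µg/mL) plus IFN-γ (150 U/mL) for 24 h. Cell-free supernatant transferred to SH-SY5Y cells plated 24 h earlier (2 × 10^5 cells/mL). After 72 h, SH-SY5Y viability read by MTT (0.5 mg/mL, 1 h, 37 °C, OD570) or by LDH release (OD490, relative to Triton X-100 lysis). IC50 estimated.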

The test system of test [4] is THP-1. The test can be described thus: Neuroprotective activity against LPS and IFN-gamma-stimulated neurotoxin production in human THP1 cells assessed as inhibition of THP1 cell secretion-induced toxicity to human sSH-SY5Y cells after 72 hrs by LDH release assay. Format: functional, cell-based. The method in brief:
as §1

Test [5] relates to SH-SY5Y. Briefly: Cytotoxicity against human SH-SY5Y cells assessed as reduction in cell viability at 500 uM after 72 hrs by MTT assay. Format: functional. The method in brief: (§2)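 SH-SY5Y neuroblastoma cells exposed directly to compound at 5–500 µM; viability determined 72 h later by MTT (0.5 mg/mL final, 1 h at 37 °C, SDS/DMF solubilization overnight, 570 nm), relative to cells in fresh medium only.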

The test system of test [6] is THP-1. Briefly: Neuroprotective activity against LPS and IFN-gamma-stimulated neurotoxin production in human THP1 cells assessed as increase in THP1 cell secretion-induced LDH release to human SY-SH5Y cells at 10 to 100 uM after 72 hrs. Format: functional, cell-based. The method in brief:
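THP-1 cells treated with 10–100 µM compound 15 min before LPS/IFN-γ stimulation for 24 h. Supernatants transferred to SH-SY5Y cells. After 72 h, LDH released into the neuronal medium measured colorimetrically and expressed as a fraction of Triton X-100-lysed wells.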

Test [7] has as its system SH-SY5Y. Briefly: Cytotoxicity against human SH-SY5Y cells assessed as reduction in cell viability at 100 uM after 72 hrs by MTT assay. The format is functional. The method, boiled down: as §2
Test [8] has as its system SH-SY5Y. Briefly: Neuroprotective activity against H2O2-induced oxidative stress in human SH-SY5Y cells. Format: functional, cell-based. The method in brief:
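SH-SY5Y cells seeded at 2 × 10^5/mL in DMEM-F12 with 5% FBS; after 24 h medium replaced by supernatant of THP-1 cells stimulated 24 h with LPS + IFN-γ, or by medium containing 250 µM H2O2, with compound added at transfer. Cell death measured by LDH assay 72 h later; five independent experiments; randomized block ANOVA.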

A further test concerns Rattus norvegicus. Briefly: Antiinflammatory activity in Wistar albino rat assessed as inhibition of formalin-induced paw edema at 20 mg/kg, po administered 1 hr prior to formalin challenge measured after 2 hrs relative to control. Format: functional. The method, boiled down:
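Male Wistar rats, 180–200 g, groups of five; single oral dose 1 h before 2% formalin (0.1 mL) into subplantar left hind paw under light ether anaesthesia. Paw volume read by water plethysmometer at baseline and 1, 2, 3, 4 h; % inhibition = control (Vt−Vo) minus treated (Vt−Vo), over control, ×100. Means ± SEM; ANOVA with Student–Newman–Keuls.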

Test [9] deals with THP-1. Briefly: Antiinflammatory activity in human THP1 cells assessed as reduction in LPS and IFN-gamma-induced level at 500 uM after 24 hrs.
In another test the test system is SH-SY5Y (Homo sapiens). The test can be described thus: Neuroprotective activity against LPS and IFN-gamma-induced human THP1 cell supernatant-induced death of human SH-SY5Y cells after 72 hrs by MTT assay. The settings on record: THP-1.
The subject of test [10] is THP-1. Briefly: Neuroprotective activity against LPS and IFN-gamma-stimulated neurotoxin production in human THP1 cell assessed as inhibition of THP1 cell secretion-induced toxicity to human SY-SH5Y cells after 48 hrs of LPS nd IFN-gamma challenge measured after 72 hrs by MTT assay. Format: functional, cell-based. The method, boiled down: (§3)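 THP-1 cells given compound 15 min before LPS (0.5 µg/mL) plus IFN-γ (150 U/mL), then incubated 48 h. Cell-free supernatant moved onto SH-SY5Y cells plated 24 h earlier. Neuronal survival after 72 h by MTT assay or LDH release. 11 independent experiments; IC50 estimated.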

Test [11] has as its system THP-1. Briefly: Neuroprotective activity against LPS and IFN-gamma-stimulated neurotoxin production in human THP1 cell assessed as inhibition of THP1 cell secretion-induced toxicity to human SY-SH5Y cells after 48 hrs of LPS nd IFN-gamma challenge measured after 72 hrs by LDH release assay. Format: functional, cell-based. The method, boiled down: as §3

Activity calls are given as the source filed them. The rule behind the calls is not given here.

Turning to `N#Cc1cnn(-c2ccccc2)c1NC(=O)C(=O)Nc1c(C#N)cnn1-c1ccccc1`, the result in the test with THP-1 [1], in the test on THP-1 [4], in the test with THP-1 [6], in the test with THP-1 [9] and in the test on SH-SY5Y (Homo sapiens) was Active. In addition, the IC50 in the test on THP-1 [2] worked out at 250 µM; in the test on THP-1 [3], 10 µM. Further, the Activity entry was “Dose-dependent effect” with THP-1 [3], 86% with SH-SY5Y [5] and 23% with SH-SY5Y [7]. In the test with SH-SY5Y [8], the outcome was inactive. In the test with Rattus norvegicus, the inhibition in vivo at 20 mg/kg stood at 41%.

For the compound `CC(NC(=O)C(=O)Nc1c(C#N)cnn1-c1ccccc1)c1ccccc1` (configuration not stated), the IC50 in the test on THP-1 [2] (Homo sapiens, THP-1, 24 h, read-out: IC50) was determined as 150 µM; in the test on THP-1 [3], 6 µM; with THP-1 [10] it was 14 µM; with THP-1 [11], 40 µM. The inhibition in vivo at 20 mg/kg in the test on Rattus norvegicus was found to be 27%.

The values above are taken from ChEMBL document CHEMBL1212828, “Synthesis and biological evaluation of novel pyrazole compounds” (Bioorg Med Chem, 2010).
